TPT1 inhibitor: blocks Candida albicans tRNA 2'-phosphotransferase; recombinant caTPT1, FP RNA substrate dephosphorylation; inhibition, % at 5 µM; 300,000 compounds, 0.81% hits; AID 1962;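 active means inhibition above the mean of all tested compounds plus 3 SD, set per screening campaign, cut at about 24% in these data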;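 further: plate controls were DMSO alone for no effect and ferristatin control at 100 nM for full effect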
IDE act: activators of human insulin-degrading enzyme in cells; P14735; HEK cells, FAbeta-B cleavage, fluorescence polarization; 0% vehicle, 100% cell-free pure enzyme wells; activation, % at 5.96 µM; 340,000 compounds, 0.073% hits; AID 493087;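 active means activation above the mean of all tested compounds plus 3 SD, set per screening campaign, cut at about 17% in these data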
HNF4A DNA FP: change in binding of human HNF4 alpha to DNA. P41235. HNF4a-FITC DNA binding, fluorescence polarization, 1 h. activity change, % at 10 µM. 360,000 compounds, 0.3% hits; in the data active means activity change above about 30%, passing the limit was not always enough
CSN inh: inhibitors of human CSN-mediated cullin deneddylation. Q92905. AID 651999. Purified CSN, SCF-Nedd8-OG deneddylation, fluorescence polarization. 360,000 compounds, 0.38% hits. inhibition, % at 12.5 µM;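 active means pattern-corrected inhibition above about 35%, with an unprinted fluorescence ratio check between 0.5 and 1.5, limit read from the data, passing the limit was not always enough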;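 further: 0% = enzyme with substrate and 100% = substrate without enzyme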
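test system = HEK293T-derived human Csn5 enzyme | amount = 0.24 nM Csn5 enzyme, final concentration | medium = Tris/NaCl/DTT buffer, pH 7.5 | schedule = 90 min reaction at room temperature | signal = FP | evaluation = inhibition of Csn5 cleavage, % | compound dosing = single dose of 12.5 µM compound with 0.25% DMSO | probe or stimulus = 10 nM SCFSkp2-Nedd8OG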
IDE cell inh: inhibitors of human insulin-degrading enzyme in cells. P14735. 320,000 compounds, 0.41% hits. inhibition, % at 5.59 µM. HEK cells, FAbetaB cleavage, fluorescence polarization;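 active means percent inhibition above the average of all tested compounds plus 3 SD, set per screening campaign, cut at about 16% in these data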;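 further: IDE supplied by intact live HEK cells; FP after avidin binding of uncleaved biotin substrate so inhibition keeps polarization high; 0% = DMSO wells and 100% = 60 µM reference IDE inhibitor Ii1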
Rpn11 inh: inhibitors of human proteasome Rpn11 | inhibition, % at 20 µM | O00487 | AID 588493 | human 26S proteasome, Ub4-pepOG fluorescence polarization; 20S core pre-blocked with epoxomicin | 360,000 compounds, 0.59% hits;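 active means inhibition at 20 µM, scaled to each plate's controls, above about 33%, limit read from the data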
Rpn11 confirm: confirmation of human proteasome Rpn11 inhibitors. shares compounds with Rpn11 inh. purified human 26S proteasome, Ub4-pepOG fluorescence polarization; proteasome pretreated with epoxomicin. inhibition, % at 20 µM. 1,900 compounds, 29% hits. AID 602318
MMP-2 counter: blocks human MMP-2, flagging nonselective RPN11 hits; shares compounds with Rpn11 inh; recombinant MMP-2, FRET peptide cleavage fluorescence; inhibition, % at 20 µM; 1,900 compounds, 4% hits; AID 602330;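 further: human MMP-2 activated beforehand with APMA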
Thrombin FP: counter-screen for RPN11 inhibitors: inhibition of bovine thrombin; shares compounds with Rpn11 inh; bovine thrombin cleavage of Ub4-pepOG, fluorescence polarization; inhibition, % at 20 µM; 1,900 compounds, 13% hits;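 active means mean inhibition at least 40% at 20 µM, or signal 3 deviations below plate average, so some actives read negative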;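 further: plate controls were thrombin with DMSO for no effect and buffer wells lacking thrombin for full effect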
Target sequence (P00735 whole entry, looked up): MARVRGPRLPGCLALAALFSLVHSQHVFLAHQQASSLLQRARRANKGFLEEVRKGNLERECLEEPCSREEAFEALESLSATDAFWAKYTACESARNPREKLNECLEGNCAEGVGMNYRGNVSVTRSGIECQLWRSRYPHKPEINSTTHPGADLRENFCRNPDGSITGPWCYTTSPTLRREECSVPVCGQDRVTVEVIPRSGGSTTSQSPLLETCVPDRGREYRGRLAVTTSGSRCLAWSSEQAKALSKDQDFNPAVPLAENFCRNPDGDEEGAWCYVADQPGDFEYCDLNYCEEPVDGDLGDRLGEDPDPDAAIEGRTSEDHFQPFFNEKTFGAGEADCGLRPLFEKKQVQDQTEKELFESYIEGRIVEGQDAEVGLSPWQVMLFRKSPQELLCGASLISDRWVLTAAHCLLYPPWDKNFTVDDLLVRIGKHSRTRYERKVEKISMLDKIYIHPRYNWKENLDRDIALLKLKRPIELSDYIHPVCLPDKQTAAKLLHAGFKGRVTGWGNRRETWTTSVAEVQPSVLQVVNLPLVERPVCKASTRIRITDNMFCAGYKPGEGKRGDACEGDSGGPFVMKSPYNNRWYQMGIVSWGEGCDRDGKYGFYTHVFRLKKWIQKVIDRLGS
An asterisk follows results filed as active; i = inactive; / = no result shown; + = active, no number; ! = not active in a repeat. Rows were chosen to be rich in hits. Some 1.7% of all compounds tested hit in one or more screens of this group. Unless noted, no stated cut-off is given here; in the data, active means inhibition above about 40%; inactive means the rest.

SMILES | TPT1 inhibitor | IDE act | HNF4A DNA FP | CSN inh | IDE cell inh | Rpn11 inh | Rpn11 confirm | MMP-2 counter | Thrombin FP
O=c1[nH]c(=S)n(Cc2ccc(F)cc2)c(O)c1C=NCc1ccc2c(c1)OCO2 | 0 | 2 | 0 | 3 | 2 | 32* | -13 | -9 | -18
O=C1NC(=O)N(c2ccccc2)C(=O)/C1=C\c1ccc([N+](=O)[O-])o1 | 16 | / | / | / | 13 | / | / | / | /
Cc1ccccc1-n1c(O)c(/C=C2/C(c3ccccc3)=Nc3ccccc32)c(=O)[nH]c1=O | 6 | 2 | 3 | -4 | 9 | 41* | 35 | 10 | 25
CNC(=O)Oc1ccc2c(c1)C(=O)c1ccccc1CO2 | -2 | 7 | 0 | -3 | 5 | 100* | -14 | -47 | -5
CC(C)c1ccc(-n2c(O)c(/C=N/NC(=O)c3ccccc3O)c(=O)[nH]c2=S)cc1 | 9 | 2 | 9 | 5 | -5 | 48* | 53* | 36 | 0
COc1ccc(/C=C/C(=O)c2c(O)n(CCC3=CCCCC3)c(=O)[nH]c2=O)cc1OC | 9 | -5 | 0 | 33 | -1 | 44* | + | -62 | +
C=C1C(=O)OC2CC3(C)OC3C3OC3C3=CC(OC3=O)C12 (stereo not drawn) | / | / | -5 | 2 | / | -14 | / | / | /
O=c1[nH]c(=S)n(Cc2ccc(F)cc2)c(O)c1/C=N/N1CCCCCC1 | 8 | 0 | 35 | -5 | 1 | 57* | 23 | 25 | 13
CCc1ccccc1N1C(=O)CC(=O)NC1=O | 6 | 1 | 6 | 4 | 1 | 28* | -8 | -37 | 4
COc1ccc(CCn2c(O)c(C=Nc3ccc(NC(C)=O)cc3)c(=O)[nH]c2=O)cc1OC | 7 | / | 5 | 38* | -1 | 46* | 16 | i | 1
CN1CCc2c(C#N)c(Cl)nc(Cl)c2C1 | 1 | 2 | -3 | 2 | 2 | -7 | / | / | /
Cc1ccccc1N1C(=O)CC(=O)NC1=O | 8 | 0 | 2 | -3 | 4 | 4 | / | / | /
O=c1[nH]c(=O)n(-c2ccc(F)cc2)c(O)c1C=Nc1ccccc1N1CCCC1 | 1 | 0 | 58* | 16 | 3 | 61* | 16 | 29 | -52
O=c1c2ccccc2nc(/C=C/c2ccc(F)cc2)n1-c1ccccn1 | -4 | / | / | / | 5 | / | / | / | /
Cc1ccc(N2C(=O)NC(=O)/C(=C/c3ccoc3)C2=O)cc1 | / | -27 | -28 | 88* | / | 150* | 144* | 32 | 23
O=C(N/N=C/c1c(O)n(C2CCCCC2)c(=S)[nH]c1=O)c1ccccc1 | 1 | -2 | 3 | 8 | 3 | 46* | 50* | -2 | -15
CC(=O)OC1C(O)C2=C3C4(C)C1C(C)(C)C(=O)CC4C3(O)C(OC(C)=O)C1(CC1C)C2=O (stereo not drawn) | / | / | 3 | 0 | / | / | / | / | /
O=C(N/N=C/c1c(O)n(C2CCCCC2)c(=S)[nH]c1=O)c1ccccc1O | 7 | 7 | -1 | 3 | -4 | 49* | 53* | -22 | 13
CC(C)CCNC(=O)c1cc(C(=O)c2cc(Br)ccc2O)cn(CCC(C)C)c1=O | 4 | 2 | 7 | 5 | 5 | 45* | -10 | -17 | -9
CC(=O)O/C(=C1\CC2C3CC=C4CC(OC(C)=O)CCC4(C)C3CCC2(C)C1=O)C(F)(F)F (stereo not drawn) | / | 5 | -3 | -2 | / | 12 | / | / | /
O=C(N/N=C/c1c(O)n(CCc2ccccc2)c(=O)[nH]c1=O)c1ccccc1 | 15 | / | 17 | 10 | 14 | 45* | 30 | -34 | -96
COC(=O)C1=C(c2ccc(F)cc2F)C[C@@H]2CC[C@H]1N2C(=O)N1CCCCC1 | / | -3 | 0 | -1 | 4 | 0 | / | / | /
CCCCCN1C(=O)c2cc(OC)ccc2[C@@]2(C(=O)OCC)Cc3cc(Cl)ccc3[C@@H]12 | / | / | 2 | -1 | / | / | / | / | /
NC(=S)N/N=C/c1coc2ccccc2c1=O | 3 | 3 | -1 | 1 | -3 | 2 | / | / | /
Cc1cccc(N2CCc3c2nc2ccccc2c3N)c1 | -3 | -1 | 7 | 6 | 8 | 3 | / | / | /
SMILES | TPT1 inhibitor | IDE act | HNF4A DNA FP | CSN inh | IDE cell inh | Rpn11 inh | Rpn11 confirm | MMP-2 counter | Thrombin FP
COC(=O)C1=Nc2ccccc2/C1=C\c1c(O)n(-c2cc(OC)ccc2OC)c(=O)[nH]c1=O | 20 | 0 | 7 | -9 | 2 | 15 | / | / | /
O=C1NC(=O)N(Cc2ccco2)C(=O)/C1=C/c1cccn1CCOc1ccccc1Cl | 12 | -7 | -9 | 22 | 8 | 6 | / | / | /
Fc1cccc(-c2ccc3c(c2)CN(C(=S)NCCc2ccccc2)Cc2cnnn2-3)c1 | / | / | 1 | 5 | / | 6 | / | / | /
COc1ccc(C)cc1NC1=NCCCS1 | -2 | 3 | 1 | -2 | 5 | -8 | / | / | /
O=c1c2ccccc2nc(/C=C/c2ccc(O)cc2)n1-c1ccccc1O | 6 | -32 | 3 | 3 | 34* | 39* | 13 | -17 | 7
Cn1c(O)c(C=Nc2cccc(C(F)(F)F)c2)c(=O)n(C)c1=O | 5 | 1 | -3 | 2 | 9 | -6 | / | / | /
O=c1[nH]c(CN2CC=C(c3ccccc3)CC2)nc2cc(C(F)(F)F)ccc12 | 19 | -4 | 22 | 14 | 0 | 47* | 9 | 1 | -8
O=c1c2ccccc2nc(-c2ccco2)n1-c1nccs1 | 0 | -3 | 2 | -2 | 3 | 50* | -12 | -28 | -6
CC(C)c1ccc(N2C(=O)CC(=O)NC2=O)cc1 | 20 | 2 | 10 | 7 | 3 | 37* | 15 | 3 | 4
O=C1c2cccc(N3CCNCC3)c2C2CCCCN12 (stereo not drawn) | / | / | 2 | 3 | / | -6 | / | / | /
CCN(CC)P(=O)(NC(=O)C(Cl)(Cl)Cl)N(CC)CC.[Cl-].[Cl-].[Cl-].[Nd+3] | 2 | -3 | 53*! | 104*! | 5 | 63* | 6 | -9 | -27
COc1ccc(-n2c(O)c(C=NCCCn3ccnc3)c(=O)[nH]c2=O)cc1 | -2 | 7 | -3 | 5 | 1 | -4 | / | / | /

High-throughput results (PubChem BioAssay)
